Values after ≈ are worked out from the molar mass of the structure shown.
How the values were obtained:
K. pneumoniae NCTC 13438 = assay: Broth micro-dilution MIC / dose-response growth inhibition; assay type: cell-based, Klebsiella pneumoniae; conditions: for MIC: Klebsiella pneumoniae, NCTC13438, read-out: K. pneumoniae NCTC 13438 MIC; for K. pneumoniae NCTC 13438 Interp.: S/R interpretation by EUCAST breakpoint, ECOFF or fold vs QC strain
A. baumannii NCTC 13424 = assay: as above; assay type: cell-based, Acinetobacter baumannii; conditions: for MIC: Acinetobacter baumannii, NCTC13424, read-out: A. baumannii NCTC 13424 MIC; for A. baumannii NCTC 13424 Interp.: S/R interpretation by EUCAST breakpoint, ECOFF or fold vs QC strain
K. pneumoniae Ecl8 = assay: as above; assay type: cell-based, Klebsiella pneumoniae; conditions: for MIC: Klebsiella pneumoniae, ECL8, read-out: K. pneumoniae Ecl8 MIC; for K. pneumoniae Ecl8 Interp.: S/R interpretation by EUCAST breakpoint, ECOFF or fold vs QC strain
[1] = system: primary screening strains (A. baumannii NCTC 13424, K. pneumoniae NCTC 13438, K. pneumoniae Ecl8); assay: HTS / susceptibility assay with the primary screening strains; assay type: cell-based; conditions: 50 mg L^−1, positive control
How it was run: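 Broth microdilution (EUCAST method adapted to 384-well); inoculum 5 × 10^5 CFU mL−1 (OD600 0.0005); static at 37 °C in 5% CO2 for 24 h (K. pneumoniae) or 20 h (A. baumannii); compound at one concentration in duplicate, or two concentrations (1.4–68.0 μM, 0.5% DMSO) singly for one library; OD600 read; % growth inhibition normalised between apramycin 50 mg L−1 and DMSO wells; actives called at 3σ.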

Compound | MIC (K. pneumoniae NCTC 13438) [µg/mL] | K. pneumoniae NCTC 13438 Interp. (K. pneumoniae NCTC 13438) | MIC (A. baumannii NCTC 13424) [µg/mL] | A. baumannii NCTC 13424 Interp. (A. baumannii NCTC 13424) | MIC (K. pneumoniae Ecl8) [µg/mL] | K. pneumoniae Ecl8 Interp. (K. pneumoniae Ecl8) | growth inhibition of primary screening strains [1]
NCC[C@H](O)C(=O)N[C@@H]1C[C@H](N)[C@@H](O[C@H]2O[C@H](CN)[C@@H](O)[C@H](O)[C@H]2O)[C@H](O)[C@H]1O[C@H]1O[C@H](CO)[C@@H](O)[C@H](N)[C@H]1O [Amikacin] | 64 (≈ 109 µM) | R | > 512 | R | 2 (≈ 3.42 µM) | S | –
CN[C@@H]1[C@@H](O[C@H]2O[C@H](CO)[C@@H](N)[C@H](O)[C@H]2O)OC2C[C@@H](N)[C@@H](O[C@H]3[C@H](O)[C@@H](O)[C@H](N)C[C@@H]3N)OC2[C@@H]1O (some centres unmarked) [Apramycin] | 4 (≈ 7.41 µM) | S ^c | 8 (≈ 14.8 µM) | S ^c | 4 (≈ 7.41 µM) | S ^c | completely inhibited the growth
C[C@H]1[C@H](NC(=O)/C(=N\OC(C)(C)C(=O)O)c2csc(N)n2)C(=O)N1S(=O)(=O)O [Aztreonam] | > 512 | R | 32 (≈ 73.5 µM) | – | 0.25 (≈ 0.574 µM) | S | –
CO/N=C(\C(=O)N[C@@H]1C(=O)N2C(C(=O)[O-])=C(C[N+]3(C)CCCC3)CS[C@H]12)c1csc(N)n1 [Cefepime] | 128 (≈ 266 µM) | R | 32 (≈ 66.6 µM) | R | 0.12 (≈ 0.25 µM) | S | –
CO/N=C(\C(=O)N[C@@H]1C(=O)N2C(C(=O)O)=C(COC(C)=O)CS[C@H]12)c1csc(N)n1 [Cefotaxime] | 256 (≈ 562 µM) | R | 512 (≈ 1120 µM) | R | 0.06 (≈ 0.132 µM) | S | –
CC(C)(O/N=C(\C(=O)N[C@@H]1C(=O)N2C(C(=O)[O-])=C(C[n+]3ccccc3)CS[C@H]12)c1csc(N)n1)C(=O)O [Ceftazidime] | 512 (≈ 937 µM) | R | 64 (≈ 117 µM) | R | 0.5 (≈ 0.915 µM) | S | –
O=C(N[C@H](CO)[C@H](O)c1ccc([N+](=O)[O-])cc1)C(Cl)Cl [Chloramphenicol] | 32 (≈ 99 µM) | R | 64 (≈ 198 µM) | – | 4 (≈ 12.4 µM) | S | –
O=C(O)c1cn(C2CC2)c2cc(N3CCNCC3)c(F)cc2c1=O [Ciprofloxacin] | > 512 | – | – | R | – | – | –
C[C@@H]1O[C@@H]1P(=O)(O)O [Fosfomycin] | 16 (≈ 116 µM) | S | 64 (≈ 464 µM) | – | 64 (≈ 464 µM) | R | –
CNC(C)C1CCC(N)C(OC2C(N)CC(N)C(OC3OCC(C)(O)C(NC)C3O)C2O)O1 (centres unmarked) [Gentamicin] | 4 (≈ 8.38 µM) | R | > 512 | R | 1 (≈ 2.09 µM) | S | –
C[C@@H](O)[C@H]1C(=O)N2C(C(=O)O)=C(SCCN=CN)C[C@H]12 [Imipenem] | 128 (≈ 428 µM) | R | 128 (≈ 428 µM) | R | 0.25 (≈ 0.835 µM) | S | –
C[C@H]1COc2c(N3CCN(C)CC3)c(F)cc3c(=O)c(C(=O)O)cn1c23 [Levofloxacin] | 128 (≈ 354 µM) | R | 32 (≈ 88.6 µM) | R | 0.12 (≈ 0.332 µM) | S | –
C[C@@H](O)[C@H]1C(=O)N2C(C(=O)O)=C(S[C@@H]3CN[C@H](C(=O)N(C)C)C3)[C@H](C)[C@H]12 [Meropenem] | – | R | 64 (≈ 167 µM) | R | 0.06 (≈ 0.156 µM) | S | –
CN(C)c1ccc(O)c2c1C[C@H]1C[C@H]3[C@H](N(C)C)C(O)=C(C(N)=O)C(=O)[C@@]3(O)C(O)=C1C2=O [Minocycline] | 4 (≈ 8.74 µM) | S ^b | 4 (≈ 8.74 µM) | S ^b | 2 (≈ 4.37 µM) | S ^b | –
Cc1cc(NS(=O)(=O)c2ccc(N)cc2)no1 [Sulfamethoxazole] | > 512 | R ^c | > 512 | R ^c | 64 (≈ 253 µM) | R ^c | –
CN(C)[C@@H]1C(O)=C(C(N)=O)C(=O)[C@@]2(O)C(O)=C3C(=O)c4c(O)cccc4[C@@](C)(O)[C@H]3C[C@@H]12 [Tetracycline] | 4 (≈ 9 µM) | S ^b | 256 (≈ 576 µM) | R ^b | 1 (≈ 2.25 µM) | S ^b | –
NC[C@H]1O[C@H](O[C@H]2[C@H](O)[C@@H](O[C@H]3O[C@H](CO)[C@@H](O)[C@H](N)[C@H]3O)[C@H](N)C[C@@H]2N)[C@H](N)C[C@@H]1O [Tobramycin] | 32 (≈ 68.4 µM) | R | > 512 | R | 1 (≈ 2.14 µM) | S | –
COc1cc(Cc2cnc(N)nc2N)cc(OC)c1OC [Trimethoprim] | > 512 | R | 128 (≈ 441 µM) | R | 4 (≈ 13.8 µM) | S | –
Colistin | – | S ^b | – | S ^b | – | S ^b | –
Polymyxin B | – | S ^c | – | S ^c | – | S ^c | –

— paper PMC10963893 (eBioMedicine, 2024)
